pIC50: −log10 of the molar value. Active and inactive are the calls of the source. The rule behind the calls is not given here.

The target in assay [1] is T1, Signal transducer and activator of transcription 3 (Homo sapiens, UniProt P40763). As to the kind of experiment: Inhibition of STAT3 phosphorylation at Y705 residues in human MDA-MB-468 cells at 25 uM after 12 hrs by Western blotting analysis. Type of assay: cell-based. An outline of the steps:
(§1)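 Cells lysed in M-PER after 12 h drug exposure (overnight per text); 60 µg total protein run on 10% SDS-PAGE, transferred to PVDF, probed overnight at 4 °C with phospho-specific antibodies. Panel lines (U87-MG, MDA-MB-468, MIA PaCa-2, NCI-H157, A549) given 25 µM; A375 given 0, 5, 10, 25 µM. Actin and/or vinculin loading controls.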
For orientation: A western blot detects proteins with antibodies after separation by electrophoresis.

The target of assay [2] is T1, Signal transducer and activator of transcription 3. In words: Inhibition of STAT3 phosphorylation at S727 residues in human A549 cells at 25 uM after 12 hrs by Western blotting analysis. The class given is cell-based. The essentials: as §1
For assay [3], the system named is 451Lu. In words: Antiproliferative activity against human SB-590885-resistant 451Lu cells assessed as reduction in cell viability measured after 48 hrs by MTS assay. The class given is functional. The essentials: (§2)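 Melanoma lines were grown in RPMI-1640 with Glutamax at 37 °C and 5% CO2. The resistant 451 Lu-R and MEL 1617-R sublines were maintained with 1 µM PLX4720. Cells were incubated with vehicle or inhibitor over a dose range, and viability was read by MTS assay in triplicate.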
(In general: Formazan colour is commonly taken as a measure of viable cells.)

A further assay concerns CCRF-CEM. As to the kind of experiment: Anticancer activity against human CCRF-CEM cells assessed as cell growth inhibition at 10 uM measured after 48 hrs by SRB assay relative to control. Particulars: read-out: GI. The class given is functional. The essentials:
(§3)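 NCI 60-cell-line screen. Cells in RPMI with 5% FBS were plated at 5,000–40,000 cells/well by doubling time and preincubated 24 h at 37 °C. Compound was added at a single 10 µM for 48 h, then cells were fixed with cold TCA (10% final) and stained with 0.4% SRB. Absorbance at 515 nm gave percent growth versus untreated control and time-zero cells.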
A general note: Sulforhodamine B stains cellular protein and so reports cell mass.

The target of assay [4] is T1, Signal transducer and activator of transcription 3. In words: Inhibition of STAT3 phosphorylation at Y705 residues in human A549 cells at 25 uM after 12 hrs by Western blotting analysis. The class given is cell-based. An outline of the steps: as §1
The subject of assay [5] is 451Lu. As to the kind of experiment: Antiproliferative activity against human SB-590885-sensitive 451Lu cells assessed as reduction in cell viability measured after 48 hrs by MTS assay. The class given is functional. An outline of the steps:
as §2

Assay [6] concerns the target Tyrosine-protein kinase JAK2 (Homo sapiens) (UniProt O60674). In words: Inhibition of JAK2 phosphorylation in human NCI-H157 cells at 25 uM after 12 hrs by Western blotting analysis. The class given is cell-based. An outline of the steps:
as §1

Assay [7] concerns the target T1, Signal transducer and activator of transcription 3. In words: Inhibition of STAT3 phosphorylation at S727 residues in human MDA-MB-468 cells at 25 uM after 12 hrs by Western blotting analysis. The class given is cell-based. The essentials:
as §1

Assay [8] deals with 451Lu. In words: Induction of apoptosis in human SB-590885-resistant 451Lu cells assessed as increase in cleaved caspase-7 expression measured after 12 hrs by Western blot analysis. The class given is functional. An outline of the steps: (§4)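 Sensitive and resistant 451 Lu cells were exposed to a dose range for 12 h before lysis. PARP, cleaved PARP and caspase-7 were detected by western blot against a vinculin loading control; repeated twice.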

A further assay deals with U-87 MG. As to the kind of experiment: Antiproliferative activity against human U-87 MG cells measured after 48 hrs by MTS assay. Particulars: U-87MG ATCC. Type of assay: functional, cell-based. The essentials: (§5)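 Cells were exposed to a dose range of inhibitor for 48 h, and viability was read by MTS assay in triplicate. GI50 was taken as the concentration giving 50% growth inhibition, averaged from three independent experiments. A375 was cultured in RPMI-1640 with Glutamax. A549 and NCI-H157 were kept in RPMI-1640, and MIA PaCa-2 and U87-MG in DMEM.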

Another assay deals with A-375. In words: Antiproliferative activity against human A-375 cells measured after 48 hrs by MTS assay. Type of assay: functional, cell-based. The essentials:
as §5

The target in assay [9] is T1, Signal transducer and activator of transcription 3. In words: Inhibition of STAT3 phosphorylation at S727 residues in human U-87 MG cells at 25 uM after 12 hrs by Western blotting analysis. Type of assay: cell-based. An outline of the steps:
as §1

Assay [10] deals with Proto-oncogene tyrosine-protein kinase Src (Homo sapiens) (UniProt P12931). In words: Inhibition of SRC phosphorylation in human U-87 MG cells at 25 uM after 12 hrs by Western blotting analysis. The class given is cell-based. An outline of the steps: as §1
Proto-oncogene tyrosine-protein kinase Src (Homo sapiens), sequence (P12931 2-536 limits assumed): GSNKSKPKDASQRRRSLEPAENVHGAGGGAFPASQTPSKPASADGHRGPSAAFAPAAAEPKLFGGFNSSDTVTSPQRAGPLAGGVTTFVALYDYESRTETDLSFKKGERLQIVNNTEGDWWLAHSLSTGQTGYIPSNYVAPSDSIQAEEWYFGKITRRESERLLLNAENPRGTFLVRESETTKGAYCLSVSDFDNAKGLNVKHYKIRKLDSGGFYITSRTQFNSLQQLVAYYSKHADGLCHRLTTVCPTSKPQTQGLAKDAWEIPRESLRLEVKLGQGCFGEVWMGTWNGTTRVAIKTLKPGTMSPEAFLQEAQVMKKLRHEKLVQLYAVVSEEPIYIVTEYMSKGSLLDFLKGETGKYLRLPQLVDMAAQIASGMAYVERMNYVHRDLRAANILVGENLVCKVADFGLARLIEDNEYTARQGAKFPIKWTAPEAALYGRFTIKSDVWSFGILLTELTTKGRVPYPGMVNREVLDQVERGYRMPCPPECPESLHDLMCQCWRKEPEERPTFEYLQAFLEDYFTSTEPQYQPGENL
The target in assay [11] is T1, Signal transducer and activator of transcription 3. In words: Inhibition of STAT3 phosphorylation at Y705 residues in human NCI-H157 cells at 25 uM after 12 hrs by Western blotting analysis. Type of assay: cell-based. The essentials: as §1
Assay [12] concerns 451Lu. In words: Induction of apoptosis in human SB-590885-sensitive 451Lu cells assessed as increase in cleaved PARP expression measured after 12 hrs by Western blot analysis. The class given is functional. The essentials: as §4
A further assay has as its system MIA PaCa-2. In words: Antiproliferative activity against human MIA PaCa-2 cells measured after 48 hrs by MTS assay. Type of assay: functional, cell-based. The essentials: as §5
For assay [13], the target named is Proto-oncogene tyrosine-protein kinase Src (Homo sapiens) (UniProt P12931). In words: Inhibition of SRC phosphorylation in human MIA PaCa-2 cells at 25 uM after 12 hrs by Western blotting analysis. Type of assay: cell-based. The essentials:
as §1

The subject of a further assay is UACC-62. In words: Anticancer activity against human UACC-62 cells assessed as cell growth inhibition at 10 uM measured after 48 hrs by SRB assay relative to control. The class given is functional. To be noted: read-out: GI. An outline of the steps: as §3
The next assay deals with MEL1617. As to the kind of experiment: Antiproliferative activity against human SB-590885-sensitive MEL1617 cells assessed as reduction in cell viability measured after 48 hrs by MTS assay. The class given is functional, cell-based. An outline of the steps: as §2
In assay [14] the test system is 451Lu. As to the kind of experiment: Induction of apoptosis in human SB-590885-sensitive 451Lu cells assessed as increase in cleaved caspase-7 expression measured after 12 hrs by Western blot analysis. Type of assay: functional. The essentials: as §4
Assay [15] has as its target T1, Signal transducer and activator of transcription 3. In words: Displacement of FAM-labeled 5-GpYLPQTV-NH2 from recombinant GST-tagged STAT3 (unknown origin) preincubated for 30 mins followed by FAM-labeled 5-GpYLPQTV-NH2 addition and measured after 30 mins by fluorescence assay. To be noted: for inhibition: time 60.0 min. The essentials:
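GST-STAT3 (2 µM) was bound to GST beads for 1 h at 4 °C in PBS with 0.1% β-mercaptoethanol, then washed. Bead slurry was incubated with compound dilutions (2.25% DMSO, duplicate) and FAM-GpYLPQTV-NH2 peptide. Resin was washed by vacuum filtration and fluorescence read at ex 485/em 535 nm. % displacement was set against the no-compound signal; two independent experiments.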

The target in assay [16] is Proto-oncogene tyrosine-protein kinase Src (Homo sapiens) (UniProt P12931). In words: Inhibition of SRC phosphorylation in human A549 cells at 25 uM after 12 hrs by Western blotting analysis. The class given is cell-based. The essentials: as §1
Assay [17] has as its target T1, Signal transducer and activator of transcription 3. As to the kind of experiment: Inhibition of STAT3 phosphorylation at Y705 residues in human MIA PaCa-2 cells at 25 uM after 12 hrs by Western blotting analysis. Type of assay: cell-based. The essentials: as §1
Assay [18] has the same target. In words: Inhibition of STAT3 phosphorylation at Y705 residues in human A-375 cells at 5 to 10 uM after 12 hrs by Western blotting analysis. Type of assay: cell-based. Particulars: dose 5-10 µM. An outline of the steps: as §1
Assay [19] concerns 451Lu. In words: Induction of apoptosis in human SB-590885-resistant 451Lu cells assessed as increase in cleaved PARP expression measured after 12 hrs by Western blot analysis. The class given is functional. An outline of the steps:
as §4

Assay [20] deals with T1, Signal transducer and activator of transcription 3. As to the kind of experiment: Inhibition of STAT3 phosphorylation at Y705 residues in human A-375 cells at 10 to 25 uM after 12 hrs by Western blotting analysis. Type of assay: cell-based. To be noted: dose 10-25 µM. An outline of the steps:
as §1

Assay [21] shares this target. As to the kind of experiment: Inhibition of STAT3 phosphorylation at S727 residues in human A-375 cells at 10 to 25 uM after 12 hrs by Western blotting analysis. The class given is cell-based. Particulars: dose 10-25 µM. The essentials:
as §1

T1 sequence (P40763 whole entry): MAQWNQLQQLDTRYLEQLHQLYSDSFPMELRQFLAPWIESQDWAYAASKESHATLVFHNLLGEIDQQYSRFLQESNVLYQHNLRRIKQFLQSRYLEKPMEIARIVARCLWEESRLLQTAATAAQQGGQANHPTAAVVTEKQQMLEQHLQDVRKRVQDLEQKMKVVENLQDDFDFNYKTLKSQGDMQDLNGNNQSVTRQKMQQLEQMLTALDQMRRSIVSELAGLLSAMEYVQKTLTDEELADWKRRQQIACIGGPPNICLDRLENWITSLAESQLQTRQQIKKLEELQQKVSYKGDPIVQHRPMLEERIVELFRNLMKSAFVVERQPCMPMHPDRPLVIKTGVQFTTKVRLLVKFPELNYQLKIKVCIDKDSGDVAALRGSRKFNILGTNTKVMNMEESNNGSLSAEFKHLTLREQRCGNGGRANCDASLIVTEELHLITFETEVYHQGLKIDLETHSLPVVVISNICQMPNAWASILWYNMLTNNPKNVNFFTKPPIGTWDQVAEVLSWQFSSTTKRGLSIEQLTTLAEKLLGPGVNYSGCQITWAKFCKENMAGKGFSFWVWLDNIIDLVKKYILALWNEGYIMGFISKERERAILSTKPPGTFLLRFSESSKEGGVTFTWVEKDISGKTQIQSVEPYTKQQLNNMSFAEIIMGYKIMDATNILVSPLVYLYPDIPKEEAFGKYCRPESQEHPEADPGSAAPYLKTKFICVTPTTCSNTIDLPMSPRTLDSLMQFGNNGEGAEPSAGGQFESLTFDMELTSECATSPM
Tyrosine-protein kinase JAK2 (Homo sapiens), sequence (O60674 whole entry): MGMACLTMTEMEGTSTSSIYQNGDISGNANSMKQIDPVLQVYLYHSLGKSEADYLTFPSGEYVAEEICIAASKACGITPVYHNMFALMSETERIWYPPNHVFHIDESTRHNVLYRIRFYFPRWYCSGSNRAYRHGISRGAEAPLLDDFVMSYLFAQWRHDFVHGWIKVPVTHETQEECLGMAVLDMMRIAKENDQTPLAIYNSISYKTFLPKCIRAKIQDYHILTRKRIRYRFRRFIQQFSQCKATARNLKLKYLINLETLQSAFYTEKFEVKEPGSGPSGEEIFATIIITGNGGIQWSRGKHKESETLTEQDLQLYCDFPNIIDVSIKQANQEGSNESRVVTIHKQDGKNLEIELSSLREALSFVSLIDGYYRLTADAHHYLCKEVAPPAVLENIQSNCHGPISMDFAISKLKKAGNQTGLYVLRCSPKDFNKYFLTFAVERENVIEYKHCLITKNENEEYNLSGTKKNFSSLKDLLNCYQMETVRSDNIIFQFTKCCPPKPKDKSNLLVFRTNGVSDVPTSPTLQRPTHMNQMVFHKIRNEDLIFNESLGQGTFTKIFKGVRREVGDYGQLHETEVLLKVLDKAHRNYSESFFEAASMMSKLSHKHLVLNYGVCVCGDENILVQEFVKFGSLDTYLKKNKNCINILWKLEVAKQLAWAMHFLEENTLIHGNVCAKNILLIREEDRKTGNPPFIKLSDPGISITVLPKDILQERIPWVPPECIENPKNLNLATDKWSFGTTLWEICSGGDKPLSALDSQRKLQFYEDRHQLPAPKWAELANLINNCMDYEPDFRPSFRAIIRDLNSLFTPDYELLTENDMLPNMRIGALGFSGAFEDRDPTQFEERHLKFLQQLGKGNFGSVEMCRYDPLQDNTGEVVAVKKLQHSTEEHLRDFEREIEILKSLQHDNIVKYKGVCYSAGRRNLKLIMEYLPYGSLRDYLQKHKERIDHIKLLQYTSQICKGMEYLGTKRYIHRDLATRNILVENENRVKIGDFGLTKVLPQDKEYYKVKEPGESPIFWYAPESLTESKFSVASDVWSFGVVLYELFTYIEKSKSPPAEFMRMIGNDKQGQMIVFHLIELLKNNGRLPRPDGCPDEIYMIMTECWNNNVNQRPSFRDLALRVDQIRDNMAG

As a reminder, the pIC50 is the negative decadic logarithm of the IC50, by convention in mol/L. As for `C=CCn1c(SCC(=O)Nc2ccc(/C(C)=N\O)cc2)nnc1-c1cc(-c2ccccc2)nc2ccccc12`, the inhibition result in assay [1], in assay [2], in [4], in assay [7], in [9] and in [11] was “Active” in each case. Further, the inhibition entry in [17] and in assay [18] was “Active” each time. Further, the Activity entry in the assay on 451Lu [3], in the assay on 451Lu [5], with 451Lu [8], in the assay on 451Lu [12], in the assay with MEL1617 and in the assay with 451Lu [14] was “Dose-dependent effect” each time. Besides, the Activity result in the assay with 451Lu [19] is “Dose-dependent effect”. Further, the inhibition of growth at 10 µM in the assay on CCRF-CEM and with UACC-62 was 76% in each case. Further, the inhibition result in [6], in assay [10], in [13] and in [16] was “inactive” each time. Also, the outcome in the assay with U-87 MG, in the assay with A-375 and in the assay on MIA PaCa-2 was Active. In addition, the pIC50 in [15] is 6.49. For the same compound, the inhibition result in assay [15] is “Dose-dependent effect”.

Take `C=CCn1c(SCC(=O)Nc2ccc(/C(C)=N\O)cc2)nnc1-c1cc(-c2ccc(Cl)cc2)nc2ccccc12`: in [15], the pIC50 is 6.60 and the inhibition entry was “Dose-dependent effect”. For the same compound, the inhibition entry in assay [20] was “Active”. Also, the inhibition entry in assay [21] is “Active”.
